Here are results for three compounds from publication PMC2709241 (Archives of biochemistry and biophysics, 2008).

SMILES strings stand for the structures. Changes are numbered by the printed parent chain. Where two headings read alike, the source gives them in different places.

In one assay the target is T1, N17A mutant human MDD (Homo sapiens, UniProt P53602, N17A).
T1 sequence (P53602 1-400 N17A): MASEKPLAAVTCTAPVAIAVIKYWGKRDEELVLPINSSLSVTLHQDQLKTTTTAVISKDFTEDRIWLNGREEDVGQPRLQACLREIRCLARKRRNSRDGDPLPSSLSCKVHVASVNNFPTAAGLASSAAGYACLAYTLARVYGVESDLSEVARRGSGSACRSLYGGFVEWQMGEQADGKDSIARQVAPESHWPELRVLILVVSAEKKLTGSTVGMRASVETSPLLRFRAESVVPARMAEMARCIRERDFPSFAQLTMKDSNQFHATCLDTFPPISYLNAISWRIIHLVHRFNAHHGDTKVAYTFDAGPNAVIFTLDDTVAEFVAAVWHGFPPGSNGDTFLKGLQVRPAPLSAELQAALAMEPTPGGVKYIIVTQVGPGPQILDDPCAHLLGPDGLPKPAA
Kind of assay: Steady-state kinetics of N17A human MDD. The class given is biochemical. Conditions: for Km: N17A. The method in brief: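 N17A mutant, made by QuikChange PCR, was expressed and Ni-Sepharose purified as for the wild type. Started with mevalonate diphosphate; substrate varied; Michaelis-Menten fit. Km(ATP) was measured with RS-MVPP raised to 8.8 mM.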

In a further assay the target is T2, N-his tagged human MDD (Homo sapiens, UniProt P53602).
T2 sequence (P53602 1-400): T1 sequence (P53602 1-400 N17A) with A17N
Kind of assay: Steady-state kinetics of N-his tagged human MDD. The class given is biochemical. As to conditions: N-his tagged enzyme. The method in brief: (§1)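 His6-tagged human enzyme from E. coli BL21(DE3) was Ni-Sepharose purified and quantified by Bradford. Spectrophotometric assay at 30°C: ADP formation coupled through pyruvate kinase/lactate dehydrogenase (4 U) to NADH oxidation, with A340 decrease followed. Started with mevalonate diphosphate; substrate varied; Michaelis-Menten fit.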

The target of assay [1] is T3, wild-type C-his tagged human MDD (Homo sapiens, UniProt P53602).
T3 sequence (P53602 1-400): T1 sequence (P53602 1-400 N17A) with A17N
Kind of assay: Steady-state kinetics of wild-type. The class given is biochemical. The method, boiled down:
as §1

A further assay has as its target T4, S162A mutant human MDD (Homo sapiens, UniProt P53602, S162A).
T4 sequence (P53602 1-400 S162A): T1 sequence (P53602 1-400 N17A) with A17N, S162A
Kind of assay: Steady-state kinetics of S162A human MDD. The class given is biochemical. The method in brief: as §1

The target in another assay is T5, wild-type human MDD (Homo sapiens, UniProt P53602).
T5 sequence (P53602 1-400): T1 sequence (P53602 1-400 N17A) with A17N
Kind of assay: TNP-ATP fluorescence titration, Scatchard analysis, wild-type human MDD. It counts as binding. The method in brief:
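Purified His6-tagged enzyme, wild type or mutant, was held at a fixed concentration while TNP-ATP was titrated in at 25°C. Buffer: 50 mM Tris-Cl pH 7.0, 0.5 mM MgCl2, 1 mM DTT. TNP-ATP was quantified at A409 (ε 26 400 M-1 cm-1). Excitation was 409 nm; peak emission (530–538 nm) was corrected for free probe in buffer alone. Scatchard analysis: Kd from slope; n per 44 kDa subunit from x-intercept.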

With `C[C@@](O)(CCOP(=O)(O)OP(=O)(O)O)CC(=O)O` [MVAPP, mevalonate 5-diphosphate], the “Fold Inflation of Km for mevalonate diphosphate, N17A vs WT” value at N17A mutant human MDD (N17A vs WT, listed as R,S-MVAPP) came out at 14.7 fold. The Km was found to be 425 ± 74 µM on N17A mutant human MDD (read-out: Km(R,S-MVAPP), Table 4); 425 ± 74 µM on N17A mutant human MDD (read-out: Km(RS-MVPP), elevated ATP (20 mM) and MgCl2 (22mM)); 42.1 µM at N-his tagged human MDD (read-out: Km(RS-MVPP)); 28.9 ± 3.3 µM in assay [1] (read-out: Km(R,S-MVAPP), WT, Table 4); 28.9 ± 3.3 µM in assay [1] (read-out: Km(RS-MVPP), WT C-his, 30°C, pH 7.0); 0.126 ± 0.0064 mM at S162A mutant human MDD (read-out: Km(RS-MVPP)).
In the case of `Nc1ncnc2c1ncn2[C@@H]1O[C@H](COP(=O)(O)OP(=O)(O)OP(=O)(O)O)[C@H]2OC3(O[C@H]21)C([N+](=O)[O-])=CC(=[N+]([O-])[O-])C=C3[N+](=O)[O-]` (stereo partly shown) [TNP-ATP, 2’(3’)-O-(2,4,6-Trinitrophenyl)adenosine-5’-triphosphate], the Kd at wild-type human MDD was 550 nM. The “n (binding stoichiometry)” value on wild-type human MDD (WT, binding sites per 44 kDa subunit) was 0.77.
For the compound `Nc1ncnc2c1ncn2[C@@H]1O[C@H](COP(=O)(O)OP(=O)(O)OP(=O)(O)O)[C@@H](O)[C@H]1O` [ATP], the Km on N17A mutant human MDD (read-out: Km(ATP), elevated RS-MVPP (8.8 mM)) is 7700 ± 1200 µM; at N-his tagged human MDD (read-out: Km(ATP)), 1700 µM; in assay [1] (read-out: Km(ATP), WT C-his, 30°C, pH 7.0) it was 690 ± 70 µM; on S162A mutant human MDD (read-out: Km(ATP)), 4.9 ± 1.3 mM.
